# Experimental data gathered from unrelated publications.
# Each line is one published result; the experiments were not run side by side.
# Target: Acetylcholinesterase (ACHE, Homo sapiens, UniProt P22303)
# Observed: enzyme activity
# Mode: inhibitor
SMILES,technique,pH,IC50
C=CCn1c2cc(OC(=O)CCCCN3CCN(Cc4ccccc4Cl)CC3)ccc2c2ccnc(C)c21,Ellman,,116 nM
CCOP(=O)(OCC)Oc1ccc2c(C)c(Cl)c(=O)oc2c1,Ellman,,111 nM
O=c1[nH]cc(Br)c(=O)[nH]1,Ellman,,151 nM
C=CCn1c2cc(OC(=O)CCCCN3CCN(Cc4ccc(F)cc4)CC3)ccc2c2ccnc(C)c21,Ellman,,89.4 nM
CNC(=O)Oc1cccc2ccccc12,Ellman,,2780 nM
CN1CCN(CCOc2ccc3occc(=O)c3c2)CC1,Ellman,pH 7.4,72900 nM
C=CCn1c2cc(OC(=O)CCCCN3CCN(Cc4ccccc4C)CC3)ccc2c2ccnc(C)c21,Ellman,,15.7 nM
O=C(CN1C2=NCCN2c2ccccc21)c1ccc(-c2ccccc2)cc1,,,19500 nM
C#CCN(C)c1nc(NCCCCC2CCN(Cc3ccccc3)CC2)c(C#N)c(-c2ccccc2)c1C#N,Ellman,,25 nM
COc1cc(NS(C)(=O)=O)ccc1Nc1c2ccccc2nc2ccccc12,,,22500 nM
CNC(=O)Oc1cccc2c1OC(C)(C)C2,Ellman,,38 nM
C#CCNc1nc(NCCCCC2CCN(Cc3ccccc3)CC2)c(C#N)cc1C#N,Ellman,,2.9 nM
Cc1cc(O)nc(O)n1,Ellman,,191 nM
C=CCn1c2cc(OC(=O)CCCCN3CCN(Cc4ccc(Cl)cc4)CC3)ccc2c2ccnc(C)c21,Ellman,,280 nM
COc1cc2c3cc1Oc1cc(ccc1O)C[C@@H]1c4c(cc(OC)c(O)c4Oc4ccc(cc4)C[C@@H]3N(C)CC2)CC[N+]1(C)C,Ellman,,57600 nM
C=CCn1c2cc(OC(=O)CCCCN3CCN(Cc4ccccc4C(F)(F)F)CC3)ccc2c2ccnc(C)c21,Ellman,,48.4 nM
CN1CCN(CCCOc2ccc3occc(=O)c3c2)CC1,Ellman,pH 7.4,65100 nM
C#CCNc1nc(NCCCC2CCN(Cc3ccccc3)CC2)c(C#N)cc1C#N,Ellman,,1 nM
C=CCn1c2cc(OC(=O)CCCCN3CCN(Cc4ccccc4)CC3)ccc2c2ccnc(C)c21,Ellman,,58.8 nM
CC(=O)n1ccc(=O)[nH]c1=O,Ellman,,136 nM
C=CCn1c2cc(OC(=O)CCCCCCN3CCN(Cc4ccccc4)CC3)ccc2c2ccnc(C)c21,Ellman,,286 nM
CCOP(=S)(OCC)O/N=C(\C#N)c1ccccc1,,,22600 nM
